Measured values: ChEMBL document CHEMBL3108706, “Design, synthesis, and biological activity of novel dicoumarol glucagon-like peptide 1 conjugates” (J Med Chem, 2013)
pEC50: −log10 of the molar value. Active and inactive are the calls of the source. The calls are words filed in the database; no cut-off is given here.

How the values were obtained:
Rattus norvegicus [1] = assay: AUC (0 to infinity) in Sprague-Dawley rat at 15 nmol/kg, sc by LC-MS/MS analysis; assay type: ADME, organism-based, Plasma; set-up: dose 15 nmol/kg, route subcutaneous, time infinity; conditions: in vivo
Rattus norvegicus [2] = assay: Antidiabetic activity in Sprague-Dawley rat assessed as reduction of plasma glucose level at 25 nmol/kg, ip administered 0.5 hrs prior to glucose challenge by OGTT (reference value: 13.32 +/- 1.84 mM); assay type: functional
[3] = Half life in Sprague-Dawley rat plasma at 1000 ng/mL by LC-MS/MS analysis; assay type: ADME, cell-free
[4] = Cmax in Sprague-Dawley rat at 15 nmol/kg, sc by LC-MS/MS analysis; assay type: ADME, organism-based; set-up: dose 15 nmol/kg, route subcutaneous; conditions: in vivo
[5] = Mean residence time in Sprague-Dawley rat at 15 nmol/kg, sc by LC-MS/MS analysis; assay type: ADME, organism-based; conditions: in vivo
[6] = Elimination half life in Sprague-Dawley rat at 15 nmol/kg, sc by LC-MS/MS analysis; assay type: ADME, organism-based; conditions: in vivo, read-out: beta t1/2 (converted)
Mus musculus [7] = assay: Hypoglycemic activity in C57BL/6J-m+/+Leprdb (db/db) mouse assessed as time required to reduce plasma glucose level below 8.35 mM at 25 nmol/kg, ip administered for 0.5 hrs; assay type: functional
How it was run: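 Non-fasted male db/db mice (7 weeks, free access to food and water) got a single ip injection (25 or 150 nmol/kg) or saline. Mean ± SD, n = 6.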

Rattus norvegicus [8] = assay: Antidiabetic activity in Sprague-Dawley rat assessed as increase of plasma insulin level at 25 nmol/kg, ip administered 0.5 hrs prior to glucose challenge measured for 120 mins by ELISA; assay type: functional, organism-based
How it was run: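 SD rats (200−250 g, n = 6/group) were fasted 12 h and given compound ip (25 nmol/kg) or saline 0.5 h before oral glucose (10 g/kg). Tail-vein blood glucose was read with a meter at −30, 0, 15, 30, 45, 60, 90, 120 and 180 min. Insulin was measured by rat insulin ELISA. Mean ± SD.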

Rattus norvegicus [9] = assay: Antidiabetic activity in Sprague-Dawley rat assessed as increase of plasma insulin level at 25 nmol/kg, ip administered 0.5 hrs prior to glucose challenge measured at 15 mins by ELISA; assay type: functional
Rattus norvegicus [10] = assay: Antidiabetic activity in Sprague-Dawley rat assessed as increase of plasma insulin level at 25 nmol/kg, ip administered 0.5 hrs prior to glucose challenge measured at 45 mins by ELISA; assay type: functional
[11] = Tmax in Sprague-Dawley rat at 15 nmol/kg, sc by LC-MS/MS analysis; assay type: ADME, organism-based; conditions: in vivo
albumin = albumin (Homo sapiens, UniProt P02768); assay: Binding affinity to human serum albumin at 100 ug/mL after 3 hrs relative to control; assay type: ADME; conditions: read-out: PB (converted)
How it was run: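 Peptide at 100 μg/mL in PBS (50 μL) was incubated with HSA-conjugated Sepharose resin for 3 h at 25 °C, then centrifuged (1000 rpm, 10 min). Unbound peptide in the supernatant was quantified by micro BCA assay. Nonspecific adsorption was corrected with NHS-inactivated, albumin-free resin.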

Rattus norvegicus [12] = assay: Antidiabetic activity in Sprague-Dawley rat assessed as reduction of plasma glucose level at 25 nmol/kg, ip administered 0.5 hrs prior to glucose challenge measured at 15 to 60 mins by OGTT; assay type: functional, organism-based
Mus musculus [13] = assay: Hypoglycemic activity in C57BL/6J-m+/+Leprdb (db/db) mouse assessed as reduction of plasma glucose level at 25 nmol/kg, ip administered 0.5 hrs prior to glucose challenge measured at 21.5 to 24 hrs by IPGTT; assay type: functional, organism-based
Rattus norvegicus [14] = assay: Anticoagulant activity in Sprague-Dawley rat assessed as prothombin time at 150 nmol/kg, iv administered for 6 days measured on day 7 by coagulometric analysis (reference value: 13.5 +/- 0.32 secs); assay type: functional
Mus musculus [15] = assay: Hypoglycemic activity in C57BL/6J-m+/+Leprdb (db/db) mouse assessed as reduction of plasma glucose level at 25 nmol/kg, ip administered 0.5 hrs prior to glucose challenge measured after 18 to 21 hrs by IPGTT (reference value: >30 mM); assay type: functional
Rattus norvegicus [16] = assay: Anticoagulant activity in Sprague-Dawley rat assessed as activated […] time at 25 nmol/kg, iv administered for 6 days measured on day 7 by coagulometric analysis (reference value: 26.5 +/- 0.81 secs); assay type: functional
Rattus norvegicus [17] = assay: Anticoagulant activity in Sprague-Dawley rat assessed as activated […] time at 150 nmol/kg, iv administered for 6 days measured on day 7 by coagulometric analysis (reference value: 26.5 +/- 0.81 secs); assay type: functional
[18] = target: Glucagon-like peptide 1 receptor (Homo sapiens, UniProt P43220); assay: Activation of human GLP-1 receptor overexpressed in HEK293 cells assessed as cAMP accumulation after 20 mins by HTRF assay; assay type: functional, cell-based
Rattus norvegicus [19] = assay: Anticoagulant activity in Sprague-Dawley rat assessed as thombin time at 25 nmol/kg, iv administered for 6 days measured on day 7 by coagulometric analysis (reference value: 19.38 +/- 0.72 secs); assay type: functional
Mus musculus [20] = assay: Hypoglycemic activity in C57BL/6J-m+/+Leprdb (db/db) mouse assessed as time required to reduce plasma glucose level below 8.35 mM at 150 nmol/kg, ip administered for 0.5 hrs; assay type: functional
How it was run: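 Non-fasted male db/db mice (7 weeks, free access to food and water) got a single ip injection (25 or 150 nmol/kg) or saline. Glucose AUC0−48h and the time for glucose to return below 8.35 mM were derived. Mean ± SD, n = 6.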

Mus musculus [21] = assay: Hypoglycemic activity in C57BL/6J-m+/+Leprdb (db/db) mouse assessed as reduction of plasma glucose level at 25 nmol/kg, ip administered 0.5 hrs prior to glucose challenge measured at 21.5 hrs by IPGTT (reference value: >30 mM); assay type: functional
Rattus norvegicus [22] = assay: Anticoagulant activity in Sprague-Dawley rat assessed as thombin time at 150 nmol/kg, iv administered for 6 days measured on day 7 by coagulometric analysis (reference value: 19.38 +/- 0.72 secs); assay type: functional
Rattus norvegicus [23] = assay: Anticoagulant activity in Sprague-Dawley rat assessed as prothombin time at 25 nmol/kg, iv administered for 6 days measured on day 7 by coagulometric analysis (reference value: 13.5 +/- 0.32 secs); assay type: functional
Mus musculus [24] = assay: Hypoglycemic activity in C57BL/6J-m+/+Leprdb (db/db) mouse assessed as reduction of plasma glucose level at 25 nmol/kg, ip administered 0.5 hrs prior to glucose challenge measured up to 17 hrs by IPGTT (reference value: >30 mM); assay type: functional

Chain of Glucagon-like peptide 1 receptor (P43220 whole entry): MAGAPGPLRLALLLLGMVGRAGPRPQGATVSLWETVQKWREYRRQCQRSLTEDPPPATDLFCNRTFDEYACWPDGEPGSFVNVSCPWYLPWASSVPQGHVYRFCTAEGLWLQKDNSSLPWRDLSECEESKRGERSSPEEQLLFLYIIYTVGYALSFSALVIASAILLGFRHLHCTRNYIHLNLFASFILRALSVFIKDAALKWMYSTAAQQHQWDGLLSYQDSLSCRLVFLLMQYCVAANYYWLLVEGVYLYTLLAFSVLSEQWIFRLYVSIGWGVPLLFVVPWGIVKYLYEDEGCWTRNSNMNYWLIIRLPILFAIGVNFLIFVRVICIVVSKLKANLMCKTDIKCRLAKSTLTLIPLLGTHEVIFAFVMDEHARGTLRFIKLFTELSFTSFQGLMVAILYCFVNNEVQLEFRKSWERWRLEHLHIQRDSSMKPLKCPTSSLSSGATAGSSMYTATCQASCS
Chain of albumin (P02768 whole entry): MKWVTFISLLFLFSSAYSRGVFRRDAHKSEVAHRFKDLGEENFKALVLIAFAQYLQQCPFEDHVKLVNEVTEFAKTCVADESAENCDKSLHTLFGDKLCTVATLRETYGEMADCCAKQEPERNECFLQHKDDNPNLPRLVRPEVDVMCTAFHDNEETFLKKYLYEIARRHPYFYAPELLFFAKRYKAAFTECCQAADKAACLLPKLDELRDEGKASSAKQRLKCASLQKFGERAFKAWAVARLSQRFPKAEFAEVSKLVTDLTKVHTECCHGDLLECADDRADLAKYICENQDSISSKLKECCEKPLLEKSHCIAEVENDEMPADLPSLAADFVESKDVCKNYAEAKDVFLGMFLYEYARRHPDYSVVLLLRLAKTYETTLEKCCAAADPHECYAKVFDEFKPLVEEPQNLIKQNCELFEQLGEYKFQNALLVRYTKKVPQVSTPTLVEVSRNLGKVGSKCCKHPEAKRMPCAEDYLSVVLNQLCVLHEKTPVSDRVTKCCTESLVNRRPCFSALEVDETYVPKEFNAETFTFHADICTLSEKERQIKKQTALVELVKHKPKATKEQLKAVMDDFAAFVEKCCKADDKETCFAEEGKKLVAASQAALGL

AUC (Rattus norvegicus [1]) [ng·h/mL] | half-life at 1000 ng/mL [3] [h] | Cmax [4] [ng/mL] | MRT [5] [h] | half-life [6] [h] | Tmax [11] [h] | fraction unbound at 3 h, 100 ug/mL (albumin) | pEC50 [18] | Structure (SMILES) | Activity (Rattus norvegicus [2]) [mM] | Time (Mus musculus [7]) [h] | Activity (Rattus norvegicus [8]) | Activity (Rattus norvegicus [9]) [pM] | Activity (Rattus norvegicus [10]) [pM] | Activity (Rattus norvegicus [12]) | further results
18100 | 17.1 | 902 | 18.3 | 12.5 | 1.51 | 0.087 | – | CCCCCCCCCCCCCCCC(=O)N[C@@H](CCC(=O)NCCCC[C@H](NC(=O)[C@H](C)NC(=O)[C@H](C)NC(=O)[C@H](CCC(N)=O)NC(=O)CNC(=O)[C@H](CCC(=O)O)NC(=O)[C@H](CC(C)C)NC(=O)[C@H](Cc1ccc(O)cc1)NC(=O)[C@H](CO)NC(=O)[C@H](CO)NC(=O)[C@@H](NC(=O)[C@H](CC(=O)O)NC(=O)[C@H](CO)NC(=O)[C@@H](NC(=O)[C@H](Cc1ccccc1)NC(=O)[C@@H](NC(=O)CNC(=O)[C@H](CCC(=O)O)NC(=O)[C@H](C)NC(=O)[C@@H](N)Cc1cnc[nH]1)[C@@H](C)O)[C@@H](C)O)C(C)C)C(=O)N[C@@H](CCC(=O)O)C(=O)N[C@@H](Cc1ccccc1)C(=O)N[C@H](C(=O)N[C@@H](C)C(=O)N[C@@H](Cc1c[nH]c2ccccc12)C(=O)N[C@@H](CC(C)C)C(=O)N[C@H](C(=O)N[C@@H](CCCNC(=N)N)C(=O)NCC(=O)N[C@@H](CCCNC(=N)N)C(=O)NCC(=O)O)C(C)C)[C@@H](C)CC)C(=O)O [LIRAGLUTIDE] | 8.3 | 19 | Active | 992.08 | 425.34 | Active | –
36800 | 55.8 | 907 | 29.8 | 18.8 | 1.3 | 0.06 | 10.62 | CC[C@H](C)[C@H](NC(=O)[C@H](Cc1ccccc1)NC(=O)[C@H](CCC(=O)O)NC(=O)[C@H](CCCCN)NC(=O)[C@H](C)NC(=O)[C@H](C)NC(=O)[C@H](CCC(N)=O)NC(=O)CNC(=O)[C@H](CCC(=O)O)NC(=O)[C@H](CC(C)C)NC(=O)[C@H](Cc1ccc(O)cc1)NC(=O)[C@H](CO)NC(=O)[C@H](CO)NC(=O)[C@@H](NC(=O)[C@H](CC(=O)O)NC(=O)[C@H](CO)NC(=O)[C@@H](NC(=O)[C@H](Cc1ccccc1)NC(=O)[C@@H](NC(=O)CNC(=O)[C@H](CCC(=O)O)NC(=O)CNC(=O)[C@@H](N)Cc1cnc[nH]1)[C@@H](C)O)[C@@H](C)O)C(C)C)C(=O)N[C@@H](C)C(=O)N[C@@H](Cc1c[nH]c2ccccc12)C(=O)N[C@@H](CC(C)C)C(=O)N[C@H](C(=O)N[C@@H](CCCCN)C(=O)NCC(=O)N[C@@H](CCCNC(=N)N)C(=O)N[C@@H](CSC1CC(=O)N(CCCCCCCCCCCC(=O)Nc2ccc(C(c3c(O)c4ccccc4oc3=O)c3c(O)c4ccccc4oc3=O)cc2)C1=O)C(N)=O)C(C)C (some centres undefined) | 7.8 | 22.5 | Active | 1052.22 | 524.26 | Active | Activity (Mus musculus [13]): Active; PT (Rattus norvegicus [14]): 13.53 s; Activity (Mus musculus [15]): <16 mM; APTT (Rattus norvegicus [16]): 26.76 s; APTT (Rattus norvegicus [17]): 26.48 s; TT (Rattus norvegicus [19]): 19.4 s; Time (Mus musculus [20]): 30.4 h; Activity (Mus musculus [21]): 16.25 mM; TT (Rattus norvegicus [22]): 19.8 s; PT (Rattus norvegicus [23]): 13.39 s; Activity (Mus musculus [24]): <12 mM
– | 9.7 | – | – | – | – | 0.332 | 11.52 | CC[C@H](C)[C@H](NC(=O)[C@H](Cc1ccccc1)NC(=O)[C@H](CCC(=O)O)NC(=O)[C@H](CCCCN)NC(=O)[C@H](C)NC(=O)[C@H](C)NC(=O)[C@H](CCC(N)=O)NC(=O)CNC(=O)[C@H](CCC(=O)O)NC(=O)[C@H](CC(C)C)NC(=O)[C@H](Cc1ccc(O)cc1)NC(=O)[C@H](CO)NC(=O)[C@H](CO)NC(=O)[C@@H](NC(=O)[C@H](CC(=O)O)NC(=O)[C@H](CO)NC(=O)[C@@H](NC(=O)[C@H](Cc1ccccc1)NC(=O)[C@@H](NC(=O)CNC(=O)[C@H](CCC(=O)O)NC(=O)CNC(=O)[C@@H](N)Cc1cnc[nH]1)[C@@H](C)O)[C@@H](C)O)C(C)C)C(=O)N[C@@H](C)C(=O)N[C@@H](Cc1c[nH]c2ccccc12)C(=O)N[C@@H](CC(C)C)C(=O)N[C@H](C(=O)N[C@@H](CCCCN)C(=O)NCC(=O)N[C@@H](CCCNC(=N)N)C(=O)N[C@@H](CSC1CC(=O)N(CCC(=O)Nc2ccc(C(c3c(O)c4ccccc4oc3=O)c3c(O)c4ccccc4oc3=O)cc2)C1=O)C(N)=O)C(C)C (some centres undefined) | – | – | – | – | – | – | –
– | 20.7 | – | – | – | – | 0.162 | 10.47 | CC[C@H](C)[C@H](NC(=O)[C@H](Cc1ccccc1)NC(=O)[C@H](CCC(=O)O)NC(=O)[C@H](CCCCN)NC(=O)[C@H](C)NC(=O)[C@H](C)NC(=O)[C@H](CCC(N)=O)NC(=O)CNC(=O)[C@H](CCC(=O)O)NC(=O)[C@H](CC(C)C)NC(=O)[C@H](Cc1ccc(O)cc1)NC(=O)[C@H](CO)NC(=O)[C@H](CSC1CC(=O)N(CCCCCC(=O)Nc2ccc(C(c3c(O)c4ccccc4oc3=O)c3c(O)c4ccccc4oc3=O)cc2)C1=O)NC(=O)[C@@H](NC(=O)[C@H](CC(=O)O)NC(=O)[C@H](CO)NC(=O)[C@@H](NC(=O)[C@H](Cc1ccccc1)NC(=O)[C@@H](NC(=O)CNC(=O)[C@H](CCC(=O)O)NC(=O)CNC(=O)[C@@H](N)Cc1cnc[nH]1)[C@@H](C)O)[C@@H](C)O)C(C)C)C(=O)N[C@@H](C)C(=O)N[C@@H](Cc1c[nH]c2ccccc12)C(=O)N[C@@H](CC(C)C)C(=O)N[C@H](C(=O)N[C@@H](CCCCN)C(=O)NCC(=O)N[C@@H](CCCNC(=N)N)C(N)=O)C(C)C (some centres undefined) | – | – | – | – | – | – | –
